# According to ChEMBL document CHEMBL2321792, “Synthesis and antimalarial activity of 3,3-spiroanellated 5,6-disubstituted 1,2,4-trioxanes” (ACS Med Chem Lett, 2013):
# Activity calls are given as the source filed them. The rule behind the calls is not given here.
# Legend:
# [1] = system: Plasmodium yoelii nigeriensis; assay: Antimalarial activity against chloroquine, mefloquine and halofantrine-resistant Plasmodium yoelii nigeriensis infected in Swiss mouse assessed as protection against parasite-induced mortality at 96 mg/kg, im administered for 4 days measured on day 28; assay type: functional, organism-based; parameters: dose 96 mg/kg
# Outline: (§1)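 Peters 4-day test in Swiss mice infected with multidrug-resistant P. yoelii nigeriensis. Groups of 5 mice were dosed once daily for 4 days at the stated mg/kg, oral or i.m. Mice were followed to day 28. Protection is the percentage of treated mice surviving to day 28, read from the alive/total count per group.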
# [2] = system: Plasmodium yoelii nigeriensis; assay: Antimalarial activity against chloroquine, mefloquine and halofantrine-resistant Plasmodium yoelii nigeriensis infected in Swiss mouse assessed as suppression of parasitemia at 96 mg/kg, po administered for 4 days measured on day 4; assay type: functional; settings: 96 h
# Outline: (§2)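 Swiss mice infected with multidrug-resistant P. yoelii nigeriensis were treated by the Peters procedure: 5 per group, dosed daily for 4 days, oral or i.m. Parasitaemia was read on day 4 against an untreated control group. Suppression = [(c − t)/c] × 100, where c is control and t is treated parasitaemia. 100% means parasites were below the detection limit.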
# [3] = system: Plasmodium yoelii nigeriensis; assay: Antimalarial activity against chloroquine, mefloquine and halofantrine-resistant Plasmodium yoelii nigeriensis infected in Swiss mouse assessed as protection against parasite-induced mortality at 96 mg/kg, po administered for 4 days measured on day 28; assay type: functional, organism-based; parameters: dose 96 mg/kg, route po po po po po po po po po po po; outline: as §1
# [4] = system: Plasmodium yoelii nigeriensis; assay: Antimalarial activity against chloroquine, mefloquine and halofantrine-resistant Plasmodium yoelii nigeriensis infected in Swiss mouse assessed as suppression of parasitemia at 96 mg/kg, im administered for 4 days measured on day 4; assay type: functional; settings: 96 h, route intramuscular; outline: as §2
# [5] = system: Plasmodium yoelii nigeriensis; assay: Antimalarial activity against chloroquine, mefloquine and halofantrine-resistant Plasmodium yoelii nigeriensis infected in Swiss mouse assessed as suppression of parasitemia at 48 mg/kg, po administered for 4 days measured on day 4; assay type: functional; settings: 96 h; outline: as §2
# [6] = system: Plasmodium yoelii nigeriensis; assay: Antimalarial activity against chloroquine, mefloquine and halofantrine-resistant Plasmodium yoelii nigeriensis infected in Swiss mouse assessed as protection against parasite-induced mortality at 48 mg/kg, po administered for 4 days measured on day 28; assay type: functional; outline: as §1
# [7] = system: Plasmodium yoelii nigeriensis; assay: Antimalarial activity against chloroquine, mefloquine and halofantrine-resistant Plasmodium yoelii nigeriensis infected in Swiss mouse assessed as protection against parasite-induced mortality at 24 mg/kg, po administered for 4 days measured on day 28; assay type: functional; outline: as §1
# [8] = system: Plasmodium yoelii nigeriensis; assay: Antimalarial activity against chloroquine, mefloquine and halofantrine-resistant Plasmodium yoelii nigeriensis infected in Swiss mouse assessed as suppression of parasitemia at 24 mg/kg, po administered for 4 days measured on day 4; assay type: functional; settings: 96 h; outline: as §2
# Plasma = assay: Fraction unbound in rat plasma at 10 uM by ultra-filtration method; assay type: ADME, cell-free
# [9] = Half life in rat liver microsomes at […] by HPLC-PDA analysis; assay type: ADME, Microsome
# [10] = system: Plasmodium yoelii nigeriensis; assay: Antimalarial activity against chloroquine, mefloquine and halofantrine-resistant Plasmodium yoelii nigeriensis infected in Swiss mouse assessed as protection against parasite-induced mortality at 12 mg/kg, po administered for 4 days measured on day 28; assay type: functional, organism-based; parameters: dose 12 mg/kg; outline: as §1
# [11] = system: Plasmodium yoelii nigeriensis; assay: Antimalarial activity against chloroquine, mefloquine and halofantrine-resistant Plasmodium yoelii nigeriensis infected in Swiss mouse assessed as suppression of parasitemia at 12 mg/kg, po administered for 4 days measured on day 4; assay type: functional; settings: 96 h; outline: as §2
# [12] = Effective permeability coefficient of the compound in Sprague-Dawley rat intestine at 10 uM by In-situ single pass intestinal perfusion technique; assay type: ADME, tissue-based; settings: other: in situ single pass intestinal perfusion, read-out: Peff
# [13] = Intrinsic clearance in rat liver microsomes at […] by HPLC-PDA analysis; assay type: ADME, Microsome; settings: read-out: CLH
# [14] = Solubility of the compound in distilled water after 24 hrs by shake flask method; assay type: physicochemical
# [15] = Distribution coefficient, log D of the compound at pH 7.4 by HPLC-PDA analysis; assay type: physicochemical; settings: octanol/water
# [16] = Inhibition of CYP3A in rat liver microsome using testosterone as substrate by HPLC-PDA analysis; assay type: ADME, microsomes
# [17] = Metabolic stability in rat liver microsomes at […] after 30 mins by HPLC-PDA analysis; assay type: ADME, Microsome; settings: read-out: Stability
# Cytochrome P450 2D4 = molecular target: T1, Cytochrome P450 2D4 (Rattus norvegicus, UniProt Q64680); assay: Inhibition of CYP2D4 in rat liver microsome using dextromethorphan as substrate by HPLC-PDA analysis; assay type: ADME, microsomes
# T1 sequence (Q64680 whole entry): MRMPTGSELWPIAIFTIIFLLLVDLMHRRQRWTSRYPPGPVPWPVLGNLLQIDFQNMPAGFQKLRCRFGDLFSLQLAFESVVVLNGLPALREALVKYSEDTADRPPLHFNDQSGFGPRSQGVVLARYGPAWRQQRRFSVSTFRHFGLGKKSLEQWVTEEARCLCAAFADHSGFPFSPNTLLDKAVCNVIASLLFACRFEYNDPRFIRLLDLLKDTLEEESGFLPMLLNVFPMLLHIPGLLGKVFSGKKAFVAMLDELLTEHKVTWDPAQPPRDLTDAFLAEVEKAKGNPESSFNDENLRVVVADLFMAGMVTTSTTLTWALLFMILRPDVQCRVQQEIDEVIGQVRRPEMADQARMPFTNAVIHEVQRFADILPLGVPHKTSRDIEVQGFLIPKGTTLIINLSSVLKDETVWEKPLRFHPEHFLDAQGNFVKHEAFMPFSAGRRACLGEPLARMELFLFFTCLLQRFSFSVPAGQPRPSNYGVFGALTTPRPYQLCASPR
# Cytochrome P450 2C11 = molecular target: T2, Cytochrome P450 2C11 (Rattus norvegicus, UniProt P08683); assay: Inhibition of CYP2C11 in rat liver microsome using diclofenac as substrate by HPLC-PDA analysis; assay type: ADME, microsomes
# T2 sequence (P08683 whole entry): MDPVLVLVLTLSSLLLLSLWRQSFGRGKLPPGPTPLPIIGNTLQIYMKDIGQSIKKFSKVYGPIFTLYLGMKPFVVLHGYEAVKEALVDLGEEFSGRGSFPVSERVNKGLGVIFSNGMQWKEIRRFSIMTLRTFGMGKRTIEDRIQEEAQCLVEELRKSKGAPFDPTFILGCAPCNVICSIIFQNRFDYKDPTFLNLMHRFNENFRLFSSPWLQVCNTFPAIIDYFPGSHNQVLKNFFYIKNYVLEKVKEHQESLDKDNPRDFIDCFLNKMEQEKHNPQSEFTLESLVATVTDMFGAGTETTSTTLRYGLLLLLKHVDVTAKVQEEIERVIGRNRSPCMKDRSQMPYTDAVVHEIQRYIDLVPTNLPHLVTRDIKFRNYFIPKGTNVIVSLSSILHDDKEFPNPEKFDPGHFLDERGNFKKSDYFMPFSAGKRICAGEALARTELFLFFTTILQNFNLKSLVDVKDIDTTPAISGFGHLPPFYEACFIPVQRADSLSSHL
# Cytochrome P450 1A2 = molecular target: T3, Cytochrome P450 1A2 (Rattus norvegicus, UniProt P04799); assay: Inhibition of CYP1A2 in rat liver microsome using phenacetin as substrate by HPLC-PDA analysis; assay type: ADME, microsomes
# T3 sequence (P04799 whole entry): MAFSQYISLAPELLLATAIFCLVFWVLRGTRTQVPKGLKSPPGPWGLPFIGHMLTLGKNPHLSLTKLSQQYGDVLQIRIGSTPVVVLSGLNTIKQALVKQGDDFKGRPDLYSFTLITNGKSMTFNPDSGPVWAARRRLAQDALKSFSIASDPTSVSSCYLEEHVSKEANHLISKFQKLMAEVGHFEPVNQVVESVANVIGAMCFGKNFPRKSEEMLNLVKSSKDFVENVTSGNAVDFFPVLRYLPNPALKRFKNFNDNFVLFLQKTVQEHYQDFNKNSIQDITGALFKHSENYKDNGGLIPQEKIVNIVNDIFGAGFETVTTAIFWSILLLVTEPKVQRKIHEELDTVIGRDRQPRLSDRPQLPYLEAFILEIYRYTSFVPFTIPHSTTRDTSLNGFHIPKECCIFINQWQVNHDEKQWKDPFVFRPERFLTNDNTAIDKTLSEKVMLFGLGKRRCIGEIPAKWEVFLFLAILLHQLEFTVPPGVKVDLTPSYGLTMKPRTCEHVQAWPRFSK
Compound,Activity [1],inhibition in vivo at 96 mg/kg [2],Activity [3],inhibition in vivo at 96 mg/kg [4],further results
C=C(c1ccc(C)cc1)[C@H]1OOC2(O[C@@H]1c1ccc(C)cc1)C1CC3CC(C1)CC2C3 (relative stereo),inactive,36.7%,inactive,5.76%,–
C=C(c1ccc(Br)cc1)[C@H]1OOC2(CCCCC2)O[C@@H]1c1ccc(Br)cc1 (relative stereo),–,100%,–,–,–
C=C(c1ccc(Cl)cc1)[C@H]1OOC2(O[C@@H]1c1ccc(Cl)cc1)C1CC3CC(C1)CC2C3 (relative stereo),–,77.2%,–,–,–
C=C(c1ccc(F)cc1)[C@H]1OOC2(CCCC2)O[C@@H]1c1ccc(F)cc1 (relative stereo),–,22.5%,inactive,–,–
C=C(c1ccccc1)[C@H]1OOC2(O[C@@H]1c1ccccc1)C1CC3CC(C1)CC2C3 (relative stereo),inactive,32.4%,inactive,44.8%,–
C=C(c1ccc(C)cc1)[C@H]1OOC2(CCCCC2)O[C@@H]1c1ccc(C)cc1 (relative stereo),inactive,–,–,16.6%,inhibition in vivo at 48 mg/kg [5]: 89.4%; Activity [6]: inactive; Activity [7]: inactive; inhibition in vivo at 24 mg/kg [8]: 49.6%
C=C(c1ccccc1)[C@H]1OOC2(CCCC2)O[C@@H]1c1ccccc1 (relative stereo),inactive,23.8%,inactive,46.9%,–
C=C(c1ccccc1)[C@H]1OOC2(CCCCC2)O[C@@H]1c1ccccc1 (relative stereo),inactive,34.5%,inactive,22.3%,–
C=C(c1ccc(Cl)cc1)[C@H]1OOC2(CCCC2)O[C@@H]1c1ccc(Cl)cc1 (relative stereo),–,63.6%,inactive,–,–
C=C(c1ccc(Cl)cc1)[C@H]1OOC2(CCCCC2)O[C@@H]1c1ccc(Cl)cc1 (relative stereo),inactive,100%,–,3.45%,Fu (Plasma): 0.8%; half-life [9]: 23 min; Activity [10]: inactive; Activity [6]: Active; inhibition in vivo at 12 mg/kg [11]: 100%; Papp at 10 µM [12]: 113 ×10⁻⁶ cm/s; microsomal CLint [13]: 60.3 µL/min/mg; Activity [7]: 100%; solubility thermodynamic at 24 h ([14]; distilled water): 13 µM; inhibition in vivo at 24 mg/kg [8]: 100%; logD [15]: 4.23
C=C(c1ccc(Br)cc1)[C@H]1OOC2(CCCC2)O[C@@H]1c1ccc(Br)cc1 (relative stereo),–,–,–,–,inhibition in vivo at 48 mg/kg [5]: 100%; Activity [6]: 20%; Activity [7]: inactive; inhibition in vivo at 24 mg/kg [8]: 98.6%
CCO[C@H]1O[C@@H]2O[C@@]3(C)CC[C@H]4[C@H](C)CC[C@@H]([C@H]1C)[C@@]24OO3 [ARTEMOTIL],–,–,–,–,"IC50 [16]: > 100 µM; Fu (Plasma): 1%; half-life [9]: 47.4 min; inhibition in vivo at 48 mg/kg [5]: 100%; remaining at 0.5 h [17]: 50%; Activity [6]: 100%; microsomal CLint [13]: 36.6 µL/min/mg; Activity [7]: 20%; IC50 (Cytochrome P450 2D4): > 100 µM; solubility ([14]; buffer, 24 h): Insoluble; IC50 (Cytochrome P450 2C11): > 100 µM; inhibition in vivo at 24 mg/kg [8]: 100%; IC50 (Cytochrome P450 1A2): > 100 µM; logD [15]: 3.6"
C=C(c1ccc(Br)cc1)[C@H]1OOC2(O[C@@H]1c1ccc(Br)cc1)C1CC3CC(C1)CC2C3 (relative stereo),–,18.1%,inactive,–,–
C=C(c1ccc(F)cc1)[C@H]1OOC2(O[C@@H]1c1ccc(F)cc1)C1CC3CC(C1)CC2C3 (relative stereo),–,16.7%,inactive,–,–
C=C(c1ccc(OC)cc1)[C@H]1OOC2(O[C@@H]1c1ccc(OC)cc1)C1CC3CC(C1)CC2C3 (relative stereo),–,24.6%,inactive,–,–
C=C(c1ccc(C)cc1)[C@H]1OOC2(CCCC2)O[C@@H]1c1ccc(C)cc1 (relative stereo),–,100%,inactive,–,–
C=C(c1ccc(F)cc1)[C@H]1OOC2(CCCCC2)O[C@@H]1c1ccc(F)cc1 (relative stereo),–,42.5%,inactive,–,–
